The subject of test [1] is Beta-TC6. The experiment in a line: Maximum inhibition of glucose stimulated insulin release from mouse beta-TC6 cells at 10 uM in vitro. Type of test: functional.
Test [2] relates to Beta-TC6. Nature of the test: Ability to inhibit the release of insulin from the mouse beta-TC6 cell line. The test is classed as functional, cell-based. Summed up:
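βTC6 cells, 5 × 10⁴/well, grown 3 days in DMEM + 10% FCS, 11 mM glucose, 20 mM Hepes. Washed twice in NN buffer with 0.1% BSA, preincubated 60 min, then 3 h with 22 mM glucose, 0.1 mM IBMX and serial compound dilutions. Insulin in supernatant measured by in-house ELISA (guinea pig anti-insulin, rat insulin standard). Reference compound as positive control.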

The nature of test [3]: Changes in potassium fluxes assessed in the glucose responsive insulin-producing murine cell line beta-TC3. Type of test: functional, cell-based, Mus musculus. Summed up:
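βTC3 membrane potential read as DiBAC4(3) fluorescence at 0.01, 0.1, 1, 10 and 100 µM, four wells each. Signal normalized to each well's initial value and expressed as fractional fluorescence change over 45 min incubation. EC50 from four-parameter nonlinear fit; mean ± SEM of at least three independent experiments.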

A further test is filed under the species Rattus norvegicus. The experiment in a line: Ability to relax phenylephrine-contracted rat aorta rings. The test is classed as functional.

SMILES strings stand for the structures. pEC50, pIC50: −log10 of the molar value. A value given as a limit tells only on which side of the number the result lay.

The source of these data is ChEMBL document CHEMBL1135780, “6-Chloro-3-alkylamino-4H-thieno[3,2-e]-1,2,4-thiadiazine 1,1-dioxide derivatives potently and selectively activate ATP sensitive potassium channels of pancreatic beta-cells” (J Med Chem, 2002).

Usually Emax stands for the maximal effect, on the per cent scale that the assay sets. Usually pIC50 stands for the negative decadic logarithm of the IC50, by convention in mol/L. A higher pIC50 goes with a small IC50. For orientation: pEC50 means −log10 of the EC50, conventionally taken in molar units. A low value points to a high EC50. Consider `O=S1(=O)NC(NC2CCCCC2)=Nc2cc(Cl)sc21`, for which, in the test with Beta-TC6 [1], the Emax at 10 µM came out at 40%. The molecule further gave a pIC50 with Beta-TC6 [2] of 4.59. Also, the negative-log EC50 (pEC50) in test [3] is 5.10; in the test listed under Rattus norvegicus it was 5.17.

In the test on Beta-TC6 [1], `CC(C)CCCC(C)NC1=NS(=O)(=O)c2sc(Cl)cc2N1` (racemic) registered a maximal effect (Emax) at 10 µM of 72%. In the test on Beta-TC6 [2], the negative-log IC50 (pIC50) was 5.31. For the same molecule, the figures for the negative-log EC50 (pEC50) (in test [3]; in the test listed under Rattus norvegicus) were 5.70 and 4.60, respectively.

`CC(C)[C@@H](C)NC1=NS(=O)(=O)c2sc(Cl)cc2N1` came in with an Emax at 10 µM in the test on Beta-TC6 [1] of 62%. This molecule also gave a negative-log IC50 (pIC50) in the test on Beta-TC6 [2] of 6.00. For the same molecule, the pEC50 in test [3] was 6.52; in the test filed under Rattus norvegicus it was 4.12.

In turn, `CC(C)C(C)NC1=NS(=O)(=O)c2sc(Cl)cc2N1` (racemic) registered an Emax at 10 µM with Beta-TC6 [1] of 79%. Also, the negative logarithm of the IC50 (pIC50) with Beta-TC6 [2] was 6.77. Moreover, the pEC50 in the test listed under Rattus norvegicus was 4.46.

In the test with Beta-TC6 [1], `CC1(NC2=NS(=O)(=O)c3sc(Cl)cc3N2)CCCCC1` came in with a maximal effect (Emax) at 10 µM of 62%. In the test with Beta-TC6 [2], this molecule gave a pIC50 of 5.27. The pEC50 in test [3] was 6.00; in the test listed under Rattus norvegicus it was 5.85.

In the test on Beta-TC6 [1], `CC(C)[C@H](C)NC1=NS(=O)(=O)c2sc(Cl)cc2N1` returned a maximal response (Emax) at 10 µM of 80%. In addition, in the test with Beta-TC6 [2], the negative logarithm of the IC50 (pIC50) was 6.25. Moreover, the pEC50 in test [3] is 4.85; in the test filed under Rattus norvegicus, below 3.52.

`O=S1(=O)NC(NC2CC2)=Nc2cc(Cl)sc21` registered an Emax at 10 µM with Beta-TC6 [1] of 37%. For the same molecule, the pIC50 in the test on Beta-TC6 [2] is 5.13. For the same molecule, the negative logarithm of the EC50 (pEC50) was below 4.52 in test [3] and 4.55 in the test listed under Rattus norvegicus.

Molecule `CCCC(C)NC1=NS(=O)(=O)c2sc(Cl)cc2N1` (racemic) registered an Emax at 10 µM in the test on Beta-TC6 [1] of 56%. The negative-log IC50 (pIC50) in the test with Beta-TC6 [2] is 6.66. The values for the pEC50 (in test [3]; in the test listed under Rattus norvegicus) were 4.39 and 4.08, respectively.

In the test with Beta-TC6 [1], `CCCCCCCCNC1=NS(=O)(=O)c2sc(Cl)cc2N1` came in with an Emax at 10 µM of 76%. The molecule further showed a negative-log IC50 (pIC50) in the test on Beta-TC6 [2] of 5.82. The pEC50 in test [3] was 6.30; in the test listed under Rattus norvegicus it was 3.75.

On to `CCC1(NC2=NS(=O)(=O)c3sc(Cl)cc3N2)CCC1`, for which the Emax at 10 µM in the test with Beta-TC6 [1] was 81%. In the test with Beta-TC6 [2], this molecule had a pIC50 of 7.70. For the same molecule, the pEC50 in test [3] was 7.00; in the test listed under Rattus norvegicus, 5.48.

On to `CCC(C)NC1=NS(=O)(=O)c2sc(Cl)cc2N1` (centres undefined), for which the maximal response (Emax) at 10 µM in the test on Beta-TC6 [1] was 74%. In the test with Beta-TC6 [2], this molecule showed a pIC50 of 6.80. Moreover, the pEC50 is 5.89 in test [3] and 4.19 in the test listed under Rattus norvegicus.

Regarding `CC1(NC2=NS(=O)(=O)c3sc(Cl)cc3N2)CCCC1`, the maximal effect (Emax) at 10 µM in the test with Beta-TC6 [1] amounted to 79%. The same molecule gave a pIC50 in the test with Beta-TC6 [2] of 7.15. In addition, the pEC50 in test [3] was 7.10; in the test filed under Rattus norvegicus it was 5.21.

The molecule `CCCCCC(C)NC1=NS(=O)(=O)c2sc(Cl)cc2N1` (racemic) displayed an Emax at 10 µM in the test with Beta-TC6 [1] of 36%. This molecule also gave a negative-log IC50 (pIC50) in the test on Beta-TC6 [2] of 4.60. Besides, the pEC50 in test [3] is 6.40; in the test filed under Rattus norvegicus it was 5.70.

In the test with Beta-TC6 [1], `CCC(CC)CNC1=NS(=O)(=O)c2sc(Cl)cc2N1` gave an Emax at 10 µM of 38%. The molecule also gave a negative-log IC50 (pIC50) with Beta-TC6 [2] of 6.62. The figures for the pEC50 (in test [3]; in the test filed under Rattus norvegicus) were below 4.00 and 5.10, respectively.

As to `CC(NC1=NS(=O)(=O)c2sc(Cl)cc2N1)C(C)(C)C` (racemic), the Emax at 10 µM in the test with Beta-TC6 [1] turned out to be 56%. Further, the pIC50 in the test on Beta-TC6 [2] is 6.12. The pEC50 in test [3] was 4.77; in the test filed under Rattus norvegicus, 5.70.
